Reference: ChEMBL document CHEMBL1127799, “Derivatives of a novel cyclopeptolide. 1. Synthesis, antifungal activity, and structure-activity relationships” (1994)
≈ marks a conversion by molar mass, not a printed value.

How the values were obtained:
Format in all cases: functional
Pichia kudriavzevii [1] = assay: Tested for minimum inhibitory concentration against Candida krusei 132 (C.k) at pH of 4.5.
Method in brief: (§1)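 Broth microdilution in malt extract broth, initial pH 4.5 or 6.5, with 1×10^3 CFU per 0.2 mL well of thawed stored cultures. Compound stocks were made in 5% DMSO/0.2% Tween 80 and diluted to final 0.05–100 μg/mL. Plates were incubated 48 h at 30 °C and read macroscopically. MIC was the lowest concentration with no detectable growth. Vehicle-only wells served as controls.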

[2] = tested on: Meyerozyma guilliermondii; assay: Tested for minimum inhibitory concentration against Candida guilliermondii 80 (C.g) at pH of 4.5.; method in brief: as §1
Candida tropicalis [3] = assay: Tested for minimum inhibitory concentration against Candida tropicalis 43 (C.t) at pH of 4.5.; method in brief: as §1
Candida albicans [4] = assay: Tested for minimum inhibitory concentration against Candida albicans 124 (Candida albicans) at pH of 4.5.; method in brief: as §1
[5] = tested on: Meyerozyma guilliermondii; assay: Tested for minimum inhibitory concentration against Candida guilliermondii 80 (C.g) at pH of 6.5.; method in brief: as §1
Pichia kudriavzevii [6] = assay: Tested for minimum inhibitory concentration against Candida krusei 132 (C.k) at pH of 6.5.; method in brief: as §1
Candida tropicalis [7] = assay: Tested for minimum inhibitory concentration against Candida tropicalis 43 (C.t) at pH of 6.5.; method in brief: as §1
Candida albicans [8] = assay: Tested for minimum inhibitory concentration against Candida albicans 124 (Candida albicans) at pH of 6.5.; method in brief: as §1

| MIC (Pichia kudriavzevii [1]) [µg/mL] | MIC [2] [µg/mL] | MIC (Candida tropicalis [3]) [µg/mL] | MIC (Candida albicans [4]) [µg/mL] | MIC [5] [µg/mL] | MIC (Pichia kudriavzevii [6]) [µg/mL] | MIC (Candida tropicalis [7]) [µg/mL] | MIC (Candida albicans [8]) [µg/mL] | Structure (SMILES) |
| --- | --- | --- | --- | --- | --- | --- | --- | --- |
| > 100 | > 100 | > 100 | 100 (≈ 94 µM) | > 100 | > 100 | > 100 | > 100 | CC[C@@H](C)[C@H]1C(=O)NCC(=O)N(C)[C@@H](C(C)C)C(=O)N[C@@H](CC(=O)O)C(=O)O[C@H](C)C(=O)N2CCCC[C@H]2C(=O)N(C)[C@@H](C(C)C)C(=O)N[C@@H](C(C)C)C(=O)N(C)[C@@H](CC(=O)O)C(=O)N(C)[C@@H]([C@@H](C)CC)C(=O)N1C |
| > 100 | > 100 | > 100 | > 100 | > 100 | > 100 | > 100 | > 100 | CC[C@@H](C)[C@H]1C(=O)NCC(=O)N(C)[C@@H](C(C)C)C(=O)N[C@@H](Cc2ccc(OC)cc2)C(=O)O[C@H](C)C(=O)N2CCCC[C@H]2C(=O)N(C)[C@@H](C(C)C)C(=O)N[C@@H](C(C)C)C(=O)N(C)[C@@H](CC(=O)NCCN(C)C)C(=O)N(C)[C@@H]([C@@H](C)CC)C(=O)N1C |
| > 100 | > 100 | > 100 | 25 (≈ 22.2 µM) | > 100 | > 100 | > 100 | 100 (≈ 88.9 µM) | CC[C@@H](C)[C@H]1C(=O)NCC(=O)N(C)[C@@H](C(C)C)C(=O)N[C@@H](Cc2ccc(OC)cc2)C(=O)N[C@H](C)C(=O)N2CCCC[C@H]2C(=O)N(C)[C@@H](C(C)C)C(=O)N[C@@H](C(C)C)C(=O)N(C)[C@@H](CC(=O)O)C(=O)N(C)[C@@H]([C@@H](C)CC)C(=O)N1C |
| > 100 | > 100 | > 100 | > 100 | > 100 | > 100 | > 100 | > 100 | CC[C@@H](C)[C@H]1C(=O)NCC(=O)N(C)[C@@H](C(C)C)C(=O)N[C@@H](Cc2ccc(OC)cc2)C(=O)O[C@H](C)C(=O)N2CCCC[C@H]2C(=O)N(C)[C@@H](C(C)C)C(=O)N[C@@H](C(C)C)C(=O)N(C)[C@@H](CC(=O)Nc2ccc(Br)cc2)C(=O)N(C)[C@@H]([C@@H](C)CC)C(=O)N1C |
| > 100 | > 100 | > 100 | > 100 | > 100 | > 100 | > 100 | > 100 | CCCCCCCCOC(=O)C[C@H]1C(=O)N(C)[C@@H]([C@@H](C)CC)C(=O)N(C)[C@@H]([C@H](C)CC)C(=O)NCC(=O)N(C)[C@@H](C(C)C)C(=O)N[C@@H](Cc2ccc(OC)cc2)C(=O)O[C@H](C)C(=O)N2CCCC[C@H]2C(=O)N(C)[C@@H](C(C)C)C(=O)N[C@@H](C(C)C)C(=O)N1C |
| > 100 | > 100 | 100 (≈ 86.6 µM) | 12.5 (≈ 10.8 µM) | > 100 | > 100 | > 100 | 50 (≈ 43.3 µM) | CC[C@@H](C)[C@H]1C(=O)NCC(=O)N(C)[C@@H](C(C)C)C(=O)N[C@@H](Cc2ccc(OC)cc2)C(=O)O[C@H](C)C(=O)N2CCCC[C@H]2C(=O)N(C)[C@@H](C(C)C)C(=O)N[C@@H](C(C)C)C(=O)N(C)[C@@H](CCOC(C)=O)C(=O)N(C)[C@@H]([C@@H](C)CC)C(=O)N1C |
| > 100 | > 100 | > 100 | > 100 | > 100 | > 100 | > 100 | > 100 | CC[C@@H](C)[C@H]1C(=O)NCC(=O)N(C)[C@@H](C(C)C)C(=O)N[C@@H](Cc2ccc(OC)cc2)C(=O)O[C@H](C)C(=O)N2CCCC[C@H]2C(=O)N(C)[C@@H](C(C)C)C(=O)N[C@@H](C(C)C)C(=O)N(C)[C@@H](CCCl)C(=O)N(C)[C@@H]([C@@H](C)CC)C(=O)N1C |
| > 100 | > 100 | > 100 | > 100 | – | – | – | – | CC[C@H](C)[C@H]1C(=O)NCC(=O)N(C)[C@@H](C(C)C)C(=O)N[C@@H](Cc2ccc(OC)cc2)C(=O)N[C@@H](C)C(=O)N[C@H](C)C(=O)N2CCCC[C@H]2C(=O)N(C)[C@@H](C(C)C)C(=O)N[C@@H](C(C)C)C(=O)N(C)[C@@H](CC(=O)OC(C)(C)C)C(=O)N(C)[C@@H]([C@@H](C)CC)C(=O)N1C |
